Laboratory results published in ChEMBL document CHEMBL3593160, “Orally active ghrelin receptor inverse agonists and their actions on a rat obesity model” (Bioorg Med Chem, 2015).
Calls of active or inactive are those of the source. No cut-off for these calls is given here.

Tests used:
[1] = target: T1, Growth hormone secretagogue receptor type 1 (Rattus norvegicus, UniProt O08725); assay: Antagonist activity at rat ghrelin receptor expressed in CHO cells assessed as blocking of human ghrelin-induced response by FLIPR based intracellular Ca2+ mobilization assay; assay type: functional, cell-based
T1 sequence (O08725 whole entry): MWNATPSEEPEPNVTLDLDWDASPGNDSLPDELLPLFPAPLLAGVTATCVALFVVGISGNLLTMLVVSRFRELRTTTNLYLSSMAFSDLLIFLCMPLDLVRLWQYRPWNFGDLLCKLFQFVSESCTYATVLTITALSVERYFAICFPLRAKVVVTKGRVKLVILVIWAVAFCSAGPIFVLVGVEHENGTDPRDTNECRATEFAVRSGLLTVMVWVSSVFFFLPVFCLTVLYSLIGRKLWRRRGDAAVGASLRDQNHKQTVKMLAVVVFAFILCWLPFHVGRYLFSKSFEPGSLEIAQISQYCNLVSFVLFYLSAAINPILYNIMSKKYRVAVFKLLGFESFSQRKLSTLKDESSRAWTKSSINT
Procedure, shortened: (§1)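 CHO cells stably expressing rat ghrelinR, loaded with Calcium 3 dye for 2.5 h at room temperature in HBSS with 20 mM Hepes, 2.5 mM probenecid and 1 mg/mL BSA. Compound added, then 1 nM human ghrelin. Response taken as peak fluorescence minus basal.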

[2] = target: T1, Growth hormone secretagogue receptor type 1; assay: Antagonist activity at ghrelin receptor in Sprague-Dawley rat primary pituitary cells assessed as inhibition of ghrelin-induced growth hormone secretion incubated for 15 mins by ELISA method; assay type: cell-based, Pituitary gland cell
Procedure, shortened: (§2)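 SD rat (6–8 weeks, male) anterior pituitary cells dispersed with collagenase and papain and cultured 2 days. Cells preincubated 1.5 h in HBSS with 1% BSA, 0.25% glucose and 25 mM HEPES, then treated 15 min at 37 °C with 1 nM ghrelin present. GH in supernatant measured by ELISA. Inhibition = (C−E)/C×100.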

[3] = Total clearance in ICR mouse by LC/MS/MS method; assay type: ADME, organism-based; settings: in vivo
[4] = target: T1, Growth hormone secretagogue receptor type 1; assay: Displacement of [125I]human ghrelin from rat ghrelin receptor expressed in CHO cell membranes incubated for 30 mins by scintillation counting method
Procedure, shortened: (§3)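 Membranes from CHO cells stably expressing rat or human ghrelinR (3.34 µg protein) incubated with 0.04 nM [125I]human ghrelin and varied compound concentrations for 30 min at room temperature. Buffer: 50 mM Hepes pH 7.5, 1 mM CaCl2, 5 mM MgCl2, 75 mM NaCl, 0.5% BSA. Membranes filtered and washed; bound radioactivity counted by scintillation.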

[5] = Oral bioavailability in ICR mouse by LC/MS/MS method; assay type: ADME, organism-based; settings: in vivo
[6] = target: Growth hormone secretagogue receptor type 1 (Rattus norvegicus) (UniProt O08725); assay: Antagonist activity at rat ghrelin receptor expressed in CHO cells assessed as blocking of human ghrelin-induced response by FLIPR based intracellular Ca2+ mobilization assay relative to control; assay type: functional, cell-based; procedure, shortened: as §1
Sequence of Growth hormone secretagogue receptor type 1 (Rattus norvegicus) (O08725 whole entry): as above

[7] = target: T1, Growth hormone secretagogue receptor type 1; assay: Inverse agonist activity rat ghrelin receptor expressed in HEK293 cells by luciferase reporter gene assay; assay type: cell-based
Procedure, shortened: (§4)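 HEK293 cells transiently transfected (about 5 h, Lipofectamine 2000) with rat ghrelinR vector (10 ng) and pNFAT-Luc (100 ng) per well. Compounds added in RPMI1640 with 0.1% dialyzed FBS and incubated overnight at 37 °C. Constitutive NFAT-luciferase signal read by luminescence; viability checked by AlamarBlue.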

Liver microsome = assay: Metabolic stability in human liver microsomes assessed as metabolic rate at 1 uM incubated for 30 mins in presence of NADPH by LC/MS/MS method; assay type: ADME; settings: 0.5 h
[8] = target: Growth hormone secretagogue receptor type 1 (Rattus norvegicus) (UniProt O08725); assay: Antagonist activity at ghrelin receptor in Sprague-Dawley rat primary pituitary cells assessed as inhibition of ghrelin-induced growth hormone secretion incubated for 15 mins by ELISA method relative to control; assay type: cell-based; settings: Pituitary gland cell; procedure, shortened: as §2
[9] = target: Growth hormone secretagogue receptor type 1 (Homo sapiens, UniProt Q92847); assay: Displacement of [125I]human ghrelin from human ghrelin receptor expressed in CHO cell membranes incubated for 30 mins by scintillation counting method; procedure, shortened: as §3
Sequence of Growth hormone secretagogue receptor type 1 (Homo sapiens, UniProt Q92847) (Q92847 whole entry): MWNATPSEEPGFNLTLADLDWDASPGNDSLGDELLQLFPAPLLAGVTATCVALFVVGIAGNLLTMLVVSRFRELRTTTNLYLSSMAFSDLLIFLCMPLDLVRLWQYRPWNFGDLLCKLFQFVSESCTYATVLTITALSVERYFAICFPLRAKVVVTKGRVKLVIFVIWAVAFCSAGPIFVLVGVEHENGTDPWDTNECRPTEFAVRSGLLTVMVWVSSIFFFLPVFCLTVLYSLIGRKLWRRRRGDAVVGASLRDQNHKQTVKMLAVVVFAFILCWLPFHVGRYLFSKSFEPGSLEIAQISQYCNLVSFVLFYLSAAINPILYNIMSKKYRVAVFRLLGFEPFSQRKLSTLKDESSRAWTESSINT

[10] = target: Growth hormone secretagogue receptor type 1 (Rattus norvegicus) (UniProt O08725); assay: Inverse agonist activity rat ghrelin receptor expressed in HEK293 cells by luciferase reporter gene assay relative to control; assay type: cell-based; procedure, shortened: as §4
[11] = Drug concentration in brain of Sprague-Dawley rat model of high-fat diet-induced obesity at 10 mg/kg, po BID for 3 weeks; assay type: ADME, organism-based; settings: read-out: Drug uptake
Procedure, shortened: (§5)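 Brain level estimated as mean plasma concentration (AUC0-24/24 h, day 1 of twice-daily oral dosing in HFD-obese SD rats) multiplied by the B/P ratio from normal rats. The ratio divides this by the binding IC50.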

[12] = Ratio of drug concentration in brain of Sprague-Dawley rat model of high-fat diet-induced obesity at 10 mg/kg, po BID for 3 week to IC50 for displacement of [125I]human ghrelin from rat ghrelin receptor expressed in CHO cell membranes; assay type: organism-based; settings: in vivo, 504 h; procedure, shortened: as §5
[13] = Plasma concentration in Sprague-Dawley rat model of high-fat diet-induced obesity at 30 mg/kg, po BID for 3 weeks; assay type: ADME, organism-based
Procedure, shortened: (§6)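 Male SD rats fed 60% fat diet for 10 weeks, habituated to oral vehicle dosing for 3 weeks. Compound given orally as a suspension in 0.5% hydroxypropyl cellulose at 9:30 am and 6:00 pm. Plasma levels measured on the first dosing day. AUC0-24 from these levels; mean plasma concentration = AUC0-24/24 h.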

[14] = Ratio of drug level in brain to plasma of Sprague-Dawley rat at 1 mg/kg, iv after 2 hrs by LC/MS/MS method; assay type: ADME, organism-based; settings: read-out: BPR
Rattus norvegicus [15] = assay: Inhibition of total calorie intake in Sprague-Dawley rat model of high-fat diet-induced obesity at 10 mg/kg, po BID 3 weeks; assay type: functional, organism-based; settings: in the assay text read “14 days” for “3 weeks”
Procedure, shortened: (§7)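 Male SD rats given a 60% fat diet for 10 weeks, habituated 3 weeks to oral vehicle, and randomized to vehicle, treatment or pair-fed groups. Oral dosing twice daily (9:30 am, 6:00 pm) as a 0.5% hydroxypropyl cellulose suspension. Body weight and daily food intake recorded before the morning dose. Pair-fed rats got the previous day's treated-group mean intake plus vehicle.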

[16] = Ratio of plasma concentration in Sprague-Dawley rat model of high-fat diet-induced obesity at 30 mg/kg, po BID for 3 week to IC50 for displacement of [125I]human ghrelin from rat ghrelin receptor expressed in CHO cell membranes; assay type: organism-based; settings: in vivo, 504 h
Procedure, shortened: (§8)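 Mean plasma concentration (AUC0-24/24 h, day 1 of twice-daily oral dosing in HFD-obese SD rats) divided by the binding IC50.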

[17] = AUC (0 to 24 hrs) in Sprague-Dawley rat model of high-fat diet-induced obesity at 30 mg/kg, po BID for 3 weeks; assay type: ADME, organism-based; set-up: time < 24 hr, dose 30 mg/kg, route oral; settings: in vivo; procedure, shortened: as §6
[18] = Plasma concentration in Sprague-Dawley rat model of high-fat diet-induced obesity at 10 mg/kg, po BID for 3 weeks; assay type: ADME, organism-based; procedure, shortened: as §6
[19] = Ratio of free plasma concentration in Sprague-Dawley rat model of high-fat diet-induced obesity at 10 mg/kg, po BID for 3 week to IC50 for displacement of [125I]human ghrelin from rat ghrelin receptor expressed in CHO cell membranes; assay type: organism-based; settings: in vivo, 504 h
Procedure, shortened: (§9)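 Free concentration = total concentration × free fraction from human plasma protein binding by equilibrium dialysis. Plasma level is AUC0-24/24 h on day 1 of twice-daily oral dosing in HFD-obese SD rats. Brain level is plasma × B/P ratio from normal rats. Each is divided by the binding IC50.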

[20] = Ratio of plasma concentration in Sprague-Dawley rat model of high-fat diet-induced obesity at 10 mg/kg, po BID for 3 week to IC50 for displacement of [125I]human ghrelin from rat ghrelin receptor expressed in CHO cell membranes; assay type: organism-based; settings: in vivo, 504 h; procedure, shortened: as §8
[21] = Ratio of free drug concentration in brain of Sprague-Dawley rat model of high-fat diet-induced obesity at 30 mg/kg, po BID for 3 week to IC50 for displacement of [125I]human ghrelin from rat ghrelin receptor expressed in CHO cell membranes; assay type: organism-based; settings: in vivo, 504 h; procedure, shortened: as §9
[22] = Ratio of free plasma concentration in Sprague-Dawley rat model of high-fat diet-induced obesity at 30 mg/kg, po BID for 3 week to IC50 for displacement of [125I]human ghrelin from rat ghrelin receptor expressed in CHO cell membranes; assay type: organism-based; settings: in vivo, 504 h; procedure, shortened: as §9
[23] = Ratio of drug concentration in brain of Sprague-Dawley rat model of high-fat diet-induced obesity at 30 mg/kg, po BID for 3 week to IC50 for displacement of [125I]human ghrelin from rat ghrelin receptor expressed in CHO cell membranes; assay type: organism-based; settings: in vivo, 504 h; procedure, shortened: as §5
[24] = Ratio of free drug concentration in brain of Sprague-Dawley rat model of high-fat diet-induced obesity at 10 mg/kg, po BID for 3 week to IC50 for displacement of [125I]human ghrelin from rat ghrelin receptor expressed in CHO cell membranes; assay type: organism-based; settings: in vivo, 504 h; procedure, shortened: as §9
Rattus norvegicus [25] = assay: Oral bioavailability in Sprague-Dawley rat at 10 mg/kg by LC/MS/MS method; assay type: ADME, organism-based; settings: in vivo
Procedure, shortened: (§10)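 Non-fasted SD rats (n = 3/group) dosed 10 mg/kg orally or 1 mg/kg iv in 5% DMSO/10% HPCD in saline. Heparinized plasma sampled 0.08 (iv only) to 24 h. Parameters by noncompartmental analysis.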

Rattus norvegicus [26] = assay: AUC (0 to 24 hrs) in Sprague-Dawley rat model of high-fat diet-induced obesity at 10 mg/kg, po BID for 3 weeks; assay type: ADME, organism-based; set-up: dose 10 mg/kg, time < 24 hr, route oral; settings: in vivo; procedure, shortened: as §6
Rattus norvegicus [27] = assay: Inhibition of total calorie intake in Sprague-Dawley rat model of high-fat diet-induced obesity at 30 mg/kg, po BID 3 weeks; assay type: functional, organism-based; settings: in the assay text read “14 days” for “3 weeks”; procedure, shortened: as §7
[28] = Protein binding in human plasma at 10 uM incubated for 4 hrs by equilibrium dialysis; assay type: ADME, cell-free; settings: read-out: PPB
Procedure, shortened: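 10 µM compound in human plasma dialysed against DPBS pH 7.4 for 4 h at 37 °C by rapid equilibrium dialysis. Plasma and buffer fractions acetonitrile-extracted and quantified by LC/MS/MS.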

Rattus norvegicus [29] = assay: Total clearance in Sprague-Dawley rat at 1 mg/kg, iv by LC/MS/MS method; assay type: ADME, organism-based; settings: in vivo; procedure, shortened: as §10
[30] = Drug concentration in brain of Sprague-Dawley rat model of high-fat diet-induced obesity at 30 mg/kg, po BID for 3 weeks; assay type: ADME, organism-based; settings: read-out: Drug uptake; procedure, shortened: as §5
Rattus norvegicus [31] = assay: Inhibition of daily weight gain in Sprague-Dawley rat model of high-fat diet-induced obesity at 30 mg/kg, po BID for14 days; assay type: functional, organism-based; procedure, shortened: as §7

Structure (SMILES) | IC50 [1] | IC50 [2] | IC50 [4] | Efficacy [6] | IC50 [7] | Drug metabolism (Liver microsome) | Efficacy [8] | IC50 [9] | Efficacy [10] | concentration at 504 h [11] | Ratio [12] | concentration at 504 h [13] | Kp at 2 h [14] | inhibition (Rattus norvegicus [15]) | Ratio [16] | AUC at 24 h [17] | concentration at 504 h [18] | Ratio [19] | Ratio [20] | Ratio [21] | other results
COc1ccc(CNC(=O)c2cc(C3=C[C@@H]4CC[C@H](C3)N4C(C)=O)cnc2NCc2ccc3c(c2)OCO3)cc1Cl | 100 nM | 32.8 nM | 5.6 nM | > 95% | 9.8 nM | 39 pmol/min/mg | > 95% | 0.3 nM | > 95% |  |  |  |  |  |  |  |  |  |  |  | clearance [3]: 180 mL/min/kg; bioavailability [5]: 7.2%
COc1ccc(CNC(=O)c2cc(C#CC(C)(C)NC(C)=O)cnc2NCc2ccc3c(c2)OCO3)cc1Cl | 34 nM | 36.2 nM | 6.6 nM | > 95% | 26 nM | 81 pmol/min/mg | > 95% | 3 nM | > 95% | 132 nM | 19 | 5670 nM | 0.07 | inactive | 859 | 74700 ng·h/mL | 1890 nM | 2.9 | 286 | 0.6 | Ratio [22]: 8.6; Ratio [23]: 58; Ratio [24]: 0.2; F (Rattus norvegicus [25]): 46.4%; AUC (Rattus norvegicus [26]): 24901 ng·h/mL; inhibition (Rattus norvegicus [27]): inactive; fraction unbound at 4 h, 10 µM [28]: 0.01; CL (Rattus norvegicus [29]): 27.8 mL/min/kg; concentration at 504 h [30]: 370 nM
Cc1ccc(CNC(=O)c2cc(C#CC(C)(C)O)cnc2NCc2ccc3c(c2)OCO3)cc1C(F)F | 13 nM | 11.6 nM | 0.28 nM | > 95% | 5.4 nM | 103 pmol/min/mg | > 95% | 0.44 nM | > 95% | 19 nM | 68 | 272 nM | 0.21 | inactive | 972 | 3310 ng·h/mL | 91 nM | 3.2 | 324 | 2 | inhibition (Rattus norvegicus [31]): Active; Ratio [22]: 97; Ratio [23]: 203; Ratio [24]: 0.7; F (Rattus norvegicus [25]): 23.8%; AUC (Rattus norvegicus [26]): 1105 ng·h/mL; inhibition (Rattus norvegicus [27]): inactive; fraction unbound at 4 h, 10 µM [28]: 0.01; CL (Rattus norvegicus [29]): 12.3 mL/min/kg; concentration at 504 h [30]: 57 nM
